From ChEMBL document CHEMBL3272237, “Gliotoxin analogues as inhibitors of reverse transcriptase. 1. Effect of lipophilicity” (J Med Chem, 1978)

Key:
[1] = tested on: Moloney murine leukemia virus; assay: Inhibition of Moloney murine leukemia virus reverse transcriptase using [3H-methyl]-dTTP as substrate after 120 mins; parameters: unit not given here
Method in brief: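 Enzyme source was Moloney MLV from infected NIH-3T3 cells, gradient-purified, used as whole virus. Mix: 40 mM Tris-HCl pH 7.8, 50 mM NaCl, 2 mM MnCl2, 1.6 mM DTT, 0.0125% Triton X-100, 0.64 mM each dATP/dCTP/dGTP, [methyl-3H]dTTP. Compounds were tested at 4–400 μg/mL (Me2SO up to 4%). Incubation was 37 °C, sampled at 120 min for acid-precipitable counts, mean of three runs. I50 read from %-of-Me2SO-control plot.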

[2] = Lipophilicity of the compound by reversed-phase HPLC analysis; conditions: ODS stationary phase, MeOH-H2O (2:1) mobile phase
[3] = Lipophilicity of the compound by reversed-phase TLC analysis; format: physicochemical; conditions: RP-TLC on silylated silica plates impregnated with Dow-Corning 704 fluid
Method in brief: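 Silica gel F-254 plates were silanized with 5% (CH3)2SiCl2 in toluene, then impregnated with 5% Dow-Corning 704 fluid in ether. Spots were 1 μL of 3 mg/mL CH2Cl2 solution. Plates were developed in acetone–water 3:1 saturated with the fluid and visualized with 2% aqueous AgNO3. Rm = log(1/Rf − 1), averaged over five determinations.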

| log(I50×10^5) [1] | log k' [2] | Rm [3] | Structure (SMILES) |
| --- | --- | --- | --- |
| 1.69 | -0.1127 | 0.2892 | CC12SSC3(C(=O)N1c1ccccc1)N(C2=O)c1ccccc1C3(C)C (stereo unspecified) |
| 0.574 | 0.0994 | 0.3514 | CC12SSC3(C(=O)N1Cc1ccccc1)N(C2=O)c1ccccc1C3(C)C (stereo unspecified) |
| 1.93 | -0.1291 | 0.2769 | CC(C)N1C(=O)C23SSC1(C)C(=O)N2c1ccccc1C3(C)C (stereo unspecified) |
| 1.06 | -0.0817 | 0.2717 | CCCN1C(=O)C23SSC1(C)C(=O)N2c1ccccc1C3(C)C (stereo unspecified) |
| 2.07 | -1.067 | 0.0132 | CN1CC(=O)N2c3ccccc3C(C)(C)C2(S)C1=O (stereo unspecified) |
| 0.978 | -0.0527 | 0.3007 | CN1C(=O)C23SSC1(c1ccccc1)C(=O)N2c1ccccc1C3(C)C (stereo unspecified) |
| 1.89 | -0.34 | 0.1636 | CCN1C(=O)C23SSC1(C)C(=O)N2c1ccccc1C3(C)C (stereo unspecified) |
